# Screening results as filed in PubChem BioAssay.
# HTRA1 inhibitor – HTRA1 serine protease inhibitors, primary screen, biochemical, fluorescence polarization, HTS. Q92743. recombinant HTRA1, FP-rhodamine activity-based probe. inhibition, % at 5.96 µM. actives 0.5% (n = 340,000). AID 504803, 2011; in the data active = inhibition above about 36%;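 also: 0% = enzyme with DMSO and 100% = wells lacking enzyme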
# mABHD4 FP – ABHD4 inhibitors, primary screen, biochemical, fluorescence polarization, mouse. (Lyso)-N-acylphosphatidylethanolamine lipase (Mus musculus), Q8VD66. purified mABHD4, FP-Rh probe fluorescence polarization. inhibition, % at 8.92 µM. actives 0.54% (n = 370,000). AID 720543, 2013;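 active = inhibition exceeding the mean over every tested compound plus 3 SD, cut at about 30% in these data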;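 also: 0% = plate median of compound wells and 100% = S159A mutant with DMSO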
#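 system = mouse ABHD4 enzyme, wild type | medium = HEPES pH 7.0, NaCl, Pluronic buffer | also added = FP-Rh probe | incubation = Enzyme–compound pre-incubation 45 min, then probe 60 min, both 25 °C | technique = fluorescence polarization, excitation 525 nm, emission 598 nm, BODIPY TMR filters | controls = S159A mutant high control, sample median low control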
# PAFAH1B2 FP inh – PAFAH1B2 enzyme inhibitors, primary screen, biochemical, fluorescence polarization, human. Platelet-activating factor acetylhydrolase IB subunit alpha2 (Homo sapiens), P68402. recombinant PAFAH1B2, FP-rhodamine activity probe. inhibition, % at 3.39 µM. actives 1.2% (n = 340,000). AID 492953, 2010;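 active = inhibition above the mean of all tested compounds plus 3 SD, cut at about 24% in these data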;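 also: 0% = enzyme with DMSO and 100% = wells lacking PAFAH1B2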
# Target sequence (P68402 whole entry, looked up): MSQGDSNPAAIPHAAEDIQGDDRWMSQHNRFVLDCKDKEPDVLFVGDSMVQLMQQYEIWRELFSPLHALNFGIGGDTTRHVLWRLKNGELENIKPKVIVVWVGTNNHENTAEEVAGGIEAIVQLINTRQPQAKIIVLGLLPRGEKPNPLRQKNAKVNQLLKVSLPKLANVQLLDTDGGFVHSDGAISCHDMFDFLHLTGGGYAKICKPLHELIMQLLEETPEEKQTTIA
# PAFAH1B3 FP inh – PAFAH1B3 enzyme inhibitors, primary screen, biochemical, fluorescence polarization, human | actives 0.28% (n = 340,000) | recombinant PAFAH1B3, FP-rhodamine probe | Platelet-activating factor acetylhydrolase IB subunit alpha1 (Homo sapiens), Q15102 | inhibition, % at 3.39 µM;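 active = inhibition above the screen-wide average of all tested compounds plus 3 SD, cut at about 25% in these data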;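 also: 0% = enzyme with DMSO only and 100% = wells lacking PAFAH1B3 protein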
# Target sequence (Q15102 whole entry, looked up): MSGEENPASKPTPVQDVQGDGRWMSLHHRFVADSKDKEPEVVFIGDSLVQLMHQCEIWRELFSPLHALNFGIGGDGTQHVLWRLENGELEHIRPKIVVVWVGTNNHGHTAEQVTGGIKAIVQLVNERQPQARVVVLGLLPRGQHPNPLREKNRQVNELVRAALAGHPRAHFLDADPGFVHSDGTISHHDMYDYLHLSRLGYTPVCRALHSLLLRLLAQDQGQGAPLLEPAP
# pPAFAH inh – pPAFAH enzyme inhibitors, primary screen, biochemical, fluorescence polarization, human; Platelet-activating factor acetylhydrolase (Homo sapiens), Q13093; recombinant pPAFAH, FP-rhodamine probe fluorescence polarization; inhibition, % at 3.39 µM; actives 1.5% (n = 330,000); AID 463082, 2010;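 active = inhibition above the mean inhibition across the screen plus 3 SD, cut at about 25% in these data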;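 also: inhibitors block binding of the rhodamine activity-based probe so polarization drops; 0% = enzyme with DMSO and 100% = wells lacking pPAFAH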
# PAFAH2 FP inh – PAFAH2 enzyme inhibitors, primary screen, biochemical, fluorescence polarization, human; recombinant PAFAH2, FP-rhodamine activity probe; inhibition, % at 3.39 µM; actives 0.99% (n = 340,000);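 active = inhibition above the mean over all tested compounds plus 3 SD, cut at about 30% in these data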;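 also: inhibitors block probe labeling of enzyme so polarization drops; 0% = enzyme with DMSO and 100% = wells lacking PAFAH2 protein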
# An asterisk follows results filed as active; . = no result given. Shown are actives, neighbours in structure and some others; about 2.8% of the full set was active somewhere.
SMILES,HTRA1 inhibitor,mABHD4 FP,PAFAH1B2 FP inh,PAFAH1B3 FP inh,pPAFAH inh,PAFAH2 FP inh
Cc1ccc(-c2nc3ncccn3c2NC(=O)c2ccccc2)cc1,.,9,.,.,.,.
COC(=O)[C@]12C[C@H](CC(=O)NCc3ccc(C)o3)C(=O)N(Cc3ccc(Cl)cc3Cl)C1=C[C@H](C(C)(C)C)O[C@@H]2C,.,-13,.,.,.,.
O=[N+]([O-])c1cc(S(=O)(=O)Nc2ccccc2)ccc1N1CCN(c2ccc(O)cc2)CC1,2,9,0,12,30*,7
CCc1ccc(C(=O)/C=C/c2ccc([N+](=O)[O-])o2)cc1,6,18,1,0,27*,1
NC(=O)c1ccc[n+](CC(=O)c2ccc(Br)cc2)c1,-2,9,6,0,3,2
CCCc1ccc2oc(C(=O)N3CCC(COC)C3)c(C)c2c1 (stereo not drawn),-9,-3,5,-2,27*,10
CC(C)c1ccc(-c2nc(N3CCOCC3)[nH]c(=O)c2C#N)cc1,8,-2,33*,7,4,0
CCC(C)Sc1cccc(-c2nc3ccc(Cl)cn3c2NCc2ccccc2)c1 (stereo not drawn),-29,.,3,3,12,-2
Cc1ccc(NCc2ccccc2OCc2ccccc2F)cc1,-9,0,4,-4,7,1
CCCCOc1ccc(C(=O)NC2CCCCN(Cc3cccc(Cl)c3)C2=O)cc1 (stereo not drawn),.,-7,.,.,.,.
CCOC(=O)C1CCN(CCC(=O)Nc2ccc(Br)c(C)c2)CC1,4,0,1,8,.,-5
NC(=O)C1CCCN(S(=O)(=O)c2ccc3ccccc3c2)C1 (stereo not drawn),5,3,3,4,-4,1
O=C(NC1CC1)C1CCN(S(=O)(=O)c2cc(Cl)ccc2Cl)CC1,2,3,4,12,3,8
CCOC(=O)[C@@]12CCCC=C1N(CCc1ccc(Cl)cc1)C(=O)[C@H]2CC(=O)NCc1ccc(OC)c(OC)c1,.,-1,.,.,.,.
Cc1ccc(C)c(N2CCN(C(=O)c3ccc(Cn4c(=S)[nH]c5ccc(N6CCOCC6)cc5c4=O)cc3)CC2)c1,1,11,-4,2,27*,4
COc1ccc(S(=O)(=O)N2CCN(C(=O)[C@@H]3CCC(=O)N3C3OC(=O)c4ccccc43)CC2)cc1 (stereo partly drawn),1,-11,33*,0,0,5
COc1ccc(/C=C/C(=O)OCC(=O)Nc2ccc(S(N)(=O)=O)cc2)cc1OC,5,-9,5,-1,0,2
COC(=O)[C@H](CC(C)C)N(CCCc1cn(Cc2ccc(C)cc2)nn1)S(=O)(=O)c1ccccc1Br,.,-1,.,.,.,.
Nn1c(SCC(=O)NC2CCCCC2)nnc1-c1cc(-c2ccccc2)n[nH]1,.,2,.,.,.,.
N#Cc1ccc(/C=C2\CC3(OC(=O)c4ccco4)CCCN2C3)cc1 (stereo not drawn),.,2,.,.,.,.
O=C(NCCc1ccccc1)c1ccc(Sc2ccccc2Cl)c([N+](=O)[O-])c1,.,-1,.,.,.,.
COc1cc(CNCCO)cc(Cl)c1OCc1ccc(Cl)cc1Cl,-1,16,8,13,28*,7
COc1ccc(NS(=O)(=O)c2ccc(C(=O)N(C)Cc3ccc(C)o3)cc2)cc1,-3,-3,4,9,32*,0
O=C1c2ccccc2-c2c1cccc2C(=O)N1CCN(C(=O)c2ccco2)CC1,7,-2,1,4,5,-3
COc1ccc(-c2cc(=O)oc3cc(OC(C)C(=O)NC(Cc4c[nH]c5ccc(O)cc45)C(=O)O)ccc23)cc1 (stereo not drawn),4,8,5,1,11,3
SMILES,HTRA1 inhibitor,mABHD4 FP,PAFAH1B2 FP inh,PAFAH1B3 FP inh,pPAFAH inh,PAFAH2 FP inh
O=C(COC(=O)/C=C/c1cccc(F)c1)NC1CCCCC1,-1,-2,.,.,.,.
Cc1ccccc1C1=C/C(=C(\SS/C(C(=O)c2ccc(OCC(=O)O)c(Cl)c2Cl)=C2\C=C(c3ccccc3C)SS2)C(=O)c2ccc(OCC(=O)O)c(Cl)c2Cl)SS1,-1,10,26*,25,.,34*
Clc1ccc(Cn2c(/C=C/c3ccco3)nc3ccccc32)cc1,-22,-2,-8,-11,33*,-1
O=C(Nc1ccc(Cl)cc1)Nc1ccccc1C(=O)N1CCCC1,.,-6,.,.,.,.
CC(C)N1CCc2c(sc(NC(=O)C(F)(F)F)c2-c2nc3ccccc3s2)C1,.,5,.,.,.,.
CC(C)(C)c1ccc(OCC(=O)NNC(=O)Nc2ccccc2)cc1,4,6,39*,6,30*,-4
